Measured values as given in paper PMC8842350 (Journal of Experimental Pharmacology, 2022).
Like-named read-outs stand apart in the source and are kept apart here.

Legend:
D2 receptor [1] = conditions: humans, cited from earlier work
[2] = toxicokinetic analysis in rat plasma; type: in vivo; conditions: all dose groups
Method in brief: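 Toxicokinetic cohort of 60 Sprague Dawley rats (30 male), separate from the pharmacology groups. A single oral dose was given on day 1 at 0, 100, 300 or 1000 mg/kg (maleate salt). Blood was drawn from the jugular vein of non-fasted rats on a serial schedule. Cmax, Tmax and AUC were derived from plasma concentration–time data.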

beagle dogs [3] = experiment: telemetry hemodynamic measurements in dogs; type: in vivo, dog; conditions: for adjusted mean diastolic pressure, lower vs control: 1 hour post-dose; for adjusted mean pulse pressure, lower than controls / adjusted mean systolic pressure, lower than controls: 3 hours post-dose; for adjusted mean systolic pressure, lower than controls: not significant
Method in brief: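 Telemetered male beagles (abdominal transmitter implanted at least 2 weeks before) given oral capsules at 0, 1, 10 or 30 mg/kg in a Latin square on days 1, 4, 8 and 11. Systolic, diastolic and mean arterial pressure, pulse pressure and heart rate recorded continuously from at least 90 min pre-dose to about 18 h post-dose. Analysed by repeated-measures ANCOVA with Dunnett or Dunnett–Hsu comparisons against control.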

Sprague Dawley rats [4] = experiment: functional observational battery; type: in vivo, rat; conditions: female rats, oral ≤ 1000 mg/kg/day, 0.5 hours post-dose on day 2
Method in brief: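 Eight female Sprague Dawley rats per group received oral gavage on days 1 and 2 at 0, 100, 300 or 1000 mg/kg/day (vehicle: 5% DMSO, 40% PEG 400, 55% saline; 10 mL/kg). Functional observational battery run once pre-dose and about 0.5 h post-dose on day 2, at the same time of day ±2 h. It covered sensory reactivity (approach response, righting reflex), grip strength, foot splay and body temperature.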

[5] = beagle dogs; cited from earlier work
CYP enzyme = conditions: cited from earlier work
D2 receptor [6] = conditions: rats, prolactin release as pharmacodynamic biomarker; cited from earlier work
Sprague Dawley rats [7] = experiment: pulmonary assessments; type: in vivo, rat; conditions: male rats, any dose level (100–1000 mg/kg/day)
Method in brief: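 Eight male Sprague Dawley rats per group. Acclimated 4 days, then placed in head-out plethysmography chambers three times on separate days. On day 1, a single oral gavage dose of 0, 100, 300 or 1000 mg/kg (DMSO/PEG 400/saline vehicle), then immediate chamber placement. Recorded at baseline, through 6 h and about 24 h post-dose. Analysed by repeated-measures ANCOVA with Dunnett–Hsu comparisons against control.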

P-glycoprotein (P-gp) = conditions: cited from earlier work
beagle dogs [8] = experiment: telemetry ECG evaluation in dogs; type: in vivo, dog
Method in brief: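 Male beagles with abdominal ECG/pressure/temperature transmitters implanted at least 2 weeks before. Oral capsule doses of 0, 1, 10 or 30 mg/kg in a Latin square with 2-day washouts. ECG recorded from at least 90 min pre-dose to about 18 h post-dose. QTc from a per-animal regression of 1-min QT versus RR means on the control day. Waveform review at 1, 2, 4, 8, 12 and 18 h. Repeated-measures ANCOVA with Dunnett tests.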

Sprague Dawley rats [9] = experiment: locomotor activity assessments; type: in vivo, rat; conditions: female rats; for basic movements: day 2, 4–6 minutes post-commencement of assessment, control 375, p ≤ 0.05
Method in brief: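 Female rats, 8 per group, dosed orally on days 1 and 2 at 0–1000 mg/kg/day. Tested pre-dose and on day 2: within 10 min after the functional battery, each rat was placed in a dark, sound-attenuated chamber. Photocell recording ran for 40 min, reported in 20 intervals of 2 min each. Read-outs: basic movement, horizontal and vertical ambulation, fine movement, rearing.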

rats = conditions: doses up to 30 mg/kg; cited from earlier work
hERG potassium channel = conditions: cited from earlier work
Sprague Dawley rats [10] = experiment: clinical observations and examinations in rats; type: in vivo, rat; conditions: rats treated with trazpiroben
Method in brief: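 Sprague Dawley rats, 11–12 weeks old, group-housed and acclimatised at least 1 week. Oral gavage at 0 (vehicle: 5% DMSO, 40% PEG 400, 55% saline), 100, 300 or 1000 mg/kg/day, 10 mL/kg, dose expressed as maleate salt. Checked twice daily for mortality, abnormalities and signs of pain or distress. Ophthalmic examination and body weight were recorded once pre-dose.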

CYP3A4 = conditions: cited from earlier work
[11] = dogs, 50 mg/kg; cited from earlier work
[12] = rats, 100 mg/kg; cited from earlier work
beagle dogs [13] = experiment: clinical observations, body weight and body temperature in dogs; type: in vivo, dog
Method in brief: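 Four male beagles, 17–18 months old, 9.9–12.8 kg. Oral gelatin capsules at 0 (Avicel:Explotab 10:1), 1, 10 or 30 mg/kg (maleate salt) on days 1, 4, 8 and 11, in a Latin square with ascending doses and 2-day washouts. Checked twice daily for mortality, abnormalities and distress, with daily cage-side observations. Body weight recorded pre-dose and the day before each dosing. Body temperature recorded by implanted telemetry.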

humans = conditions: any dose up to the maximum of 300 mg; cited from earlier work

O=C(O)c1cccc(CN2CN(C3CCCCC3)C3(CCN(CCCC(=O)c4ccccc4)CC3)C2=O)c1 [Trazpiroben]
dose at which maximal D2 receptor engagement occurs (D2 receptor [1]; first-in-human Phase I trial): 10 mg
average Cmax in plasma at maximal D2 receptor engagement (D2 receptor [1]; inferred using prolactin release): ~ 11 ng/mL
observed Cmax for each group of rats receiving trazpiroben [2]: ≥ 1450 ng/mL
adjusted mean diastolic pressure, higher vs control (beagle dogs [3]; 1 mg/kg, 4 hours post-dose, p ≤ 0.05): 6%
adjusted mean diastolic pressure, lower vs control (beagle dogs [3]; 10 mg/kg, p ≤ 0.05): 5%
adjusted mean pulse pressure, lower than controls (beagle dogs [3]; 10 mg/kg): 15%
adjusted mean systolic pressure, lower than controls (beagle dogs [3]; 10 mg/kg): 6%
adjusted mean diastolic pressure, higher vs control (beagle dogs [3]; 10 mg/kg, 4 hours post-dose, p ≤ 0.05): 8%
adjusted mean diastolic pressure, higher vs control (beagle dogs [3]; 10 mg/kg, 5 hours post-dose, p ≤ 0.01): 6%
adjusted mean diastolic pressure, lower vs control (beagle dogs [3]; 30 mg/kg, p ≤ 0.01): 8%
adjusted mean pulse pressure, lower than controls (beagle dogs [3]; 30 mg/kg): 23%
heart rate, higher than control (beagle dogs [3]; 30 mg/kg, 3 hours post-dose (greatest effect), first light cycle): 28%
adjusted mean systolic pressure, lower than controls (beagle dogs [3]; 30 mg/kg): 9%
adjusted mean diastolic pressure, higher vs control (beagle dogs [3]; 30 mg/kg, 4 hours post-dose, p ≤ 0.05): 5%
adjusted mean diastolic pressure, higher vs control (beagle dogs [3]; 30 mg/kg, 5 hours post-dose, p ≤ 0.01): 6%
changes in diastolic pressure, different from control (beagle dogs [3]; all changes, all doses): ≤ 8%
effects on FOB assessment results (Sprague Dawley rats [4]): No effects were observed
median Tmax [5]: approximately 1 hour post-dose
potential for CYP enzyme induction or inhibition (CYP enzyme): limited potential for CYP enzyme induction or inhibition
dose at which maximal D2 receptor engagement occurs (D2 receptor [6]): 1 mg/kg
effect on respiration rate or minute volume (Sprague Dawley rats [7]): No biologically relevant effect
substrate for the efflux transporter P-glycoprotein (P-gp) (P-glycoprotein (P-gp)): substrate
adjusted PR interval mean, lower than control (beagle dogs [8]; dogs, 30 mg/kg, 3 hours after administration (maximal effect)): 12%
adjusted PR interval mean (beagle dogs [8]; dogs, 30 mg/kg, 3 hours after administration, control 102 msec): 90 ms
effects on QRS duration or QT interval corrected for heart rate (QTc) (beagle dogs [8]; dogs, 1, 10, 30 mg/kg): no trazpiroben-related effects
QT interval, lower than control (beagle dogs [8]; dogs, first light cycle, 30 mg/kg, not significant at any dose): ≤ 6%
abnormal ECG waveforms or arrhythmias (beagle dogs [8]; male beagle dogs, oral 1, 10, 30 mg/kg): No abnormal ECG waveforms or arrhythmias were recorded
basic movements (Sprague Dawley rats [9]; 300 mg/kg/day): 199 basic movements in 2 minutes
basic movements (Sprague Dawley rats [9]; 1000 mg/kg/day): 171 basic movements in 2 minutes
counts of horizontal and vertical ambulation (Sprague Dawley rats [9]; ≥ 300 mg/kg/day, 2–6 minutes post-dose): significantly decreased
effects in rotarod testing (motor coordination) (rats): no trazpiroben-related effects were observed
difference in affinity, hERG versus intended D2/D3 receptor targets (hERG potassium channel): 10,000 fold
clinical observations, ophthalmic and body weight parameters (Sprague Dawley rats [10]): No unexpected clinical observations or changes
mortality (Sprague Dawley rats [10]): no trazpiroben-related mortality
CYP3A4 substrate classification (CYP3A4; Phase I drug–drug interaction study in healthy volunteers, ref NCT03161405): non-sensitive CYP3A4 substrate
brain penetration [11]: minimal brain penetration
brain penetration [12]: minimal brain penetration
effects on body weight or temperature (beagle dogs [13]; doses ≤ 30 mg/kg): not associated with effects on body weight or temperature
survival (beagle dogs [13]; to study termination on day 12): all dogs survived
CNS effects (humans): no CNS effects noted

O=c1[nH]c2ccccc2n1CCCN1CCC(n2c(=O)[nH]c3cc(Cl)ccc32)CC1 [domperidone, reference compound]
IC50 (hERG potassium channel; read-out: IC50, hERG potassium channel): 57 nM
metabolizing enzyme (CYP3A4): primarily metabolized via the cytochrome P450 (CYP) 3A4 enzyme
